The target in assay [1] is T1, Munc13-1 (Rattus norvegicus, UniProt Q62768). The format is cell-based. As to conditions: HT22 cells, 0–2 μM, 5 min, confocal. The gist of the method:
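HT22 cells are seeded on coverslips at 6 × 10^4/well and, at 70–80% confluency, transfected with Munc13-1-GFP (Lipofectamine, antibiotic-free DMEM). They are exposed to 0.1–2 μM test compound for 5 min, then fixed in 4% PFA for 10 min and imaged by confocal at 63×. Read-out is the ratio of mean membrane intensity (outer 300 nm) to whole-cell intensity. Statistics use two-way ANOVA with Tukey.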

For a further assay, the target named is Munc13-1^H567K (Rattus norvegicus, UniProt Q62768, H567K). The format is cell-based. As to conditions: HT22 cells, 0–2 μM, 5 min. The gist of the method: (§1)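 Fixed-cell confocal: HT22 cells in DMEM with 10% FBS and 2 mM glutamine are seeded on coverslips 24 h before transfection. At 70–80% confluence they are transfected (Lipofectamine 3000) with GFP-tagged mutant Munc13-1 plasmid in antibiotic-free medium. Treatment with test compound or PMA at 0.1–2 μM, then fixation in 4% PFA for 10 min and imaging at 63×. Ratio of mean membrane (outer 300 nm) to whole-cell GFP intensity.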

For assay [2], the target named is T1, Munc13-1. The assay can be described thus: Cell fractionation and Western blot of HT22 cells expressing GFP-tagged Munc13-1. The format is cell-based. As to conditions: 1 μM, 5 min, cell fractionation and immunoblot. Summed up:
(§2)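 Transfected HT22 cells (DMEM, 10% FBS, 70–80% confluent, Lipofectamine, antibiotic-free medium) express GFP-Munc13-1 or GFP-bMunc13-2 and are treated with 1 μM test compound. A kit separates the fractions: cytosolic buffer spin at 500g, 5 min; pellet in membrane buffer, 4 °C, 10 min, then 3000g, 5 min. 40 μg protein is run on 4–15% SDS–PAGE (membrane samples unheated). Probes are anti-GFP 1:500, Na,K-ATPase and β-actin 1:2000, with infrared detection.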
On the technique in general: In western blotting, separated proteins are transferred to a membrane and probed.

The target in assay [3] is T2, bMunc13-2 (Rattus norvegicus, UniProt Q62769). The format is cell-based. As to conditions: HT22 cells, immunoblotting (1 μM) and confocal microscopy (0–2 μM), 5 min. Summed up: as §2
T2 sequence (Q62769 1-1985 isoform Q62769-2): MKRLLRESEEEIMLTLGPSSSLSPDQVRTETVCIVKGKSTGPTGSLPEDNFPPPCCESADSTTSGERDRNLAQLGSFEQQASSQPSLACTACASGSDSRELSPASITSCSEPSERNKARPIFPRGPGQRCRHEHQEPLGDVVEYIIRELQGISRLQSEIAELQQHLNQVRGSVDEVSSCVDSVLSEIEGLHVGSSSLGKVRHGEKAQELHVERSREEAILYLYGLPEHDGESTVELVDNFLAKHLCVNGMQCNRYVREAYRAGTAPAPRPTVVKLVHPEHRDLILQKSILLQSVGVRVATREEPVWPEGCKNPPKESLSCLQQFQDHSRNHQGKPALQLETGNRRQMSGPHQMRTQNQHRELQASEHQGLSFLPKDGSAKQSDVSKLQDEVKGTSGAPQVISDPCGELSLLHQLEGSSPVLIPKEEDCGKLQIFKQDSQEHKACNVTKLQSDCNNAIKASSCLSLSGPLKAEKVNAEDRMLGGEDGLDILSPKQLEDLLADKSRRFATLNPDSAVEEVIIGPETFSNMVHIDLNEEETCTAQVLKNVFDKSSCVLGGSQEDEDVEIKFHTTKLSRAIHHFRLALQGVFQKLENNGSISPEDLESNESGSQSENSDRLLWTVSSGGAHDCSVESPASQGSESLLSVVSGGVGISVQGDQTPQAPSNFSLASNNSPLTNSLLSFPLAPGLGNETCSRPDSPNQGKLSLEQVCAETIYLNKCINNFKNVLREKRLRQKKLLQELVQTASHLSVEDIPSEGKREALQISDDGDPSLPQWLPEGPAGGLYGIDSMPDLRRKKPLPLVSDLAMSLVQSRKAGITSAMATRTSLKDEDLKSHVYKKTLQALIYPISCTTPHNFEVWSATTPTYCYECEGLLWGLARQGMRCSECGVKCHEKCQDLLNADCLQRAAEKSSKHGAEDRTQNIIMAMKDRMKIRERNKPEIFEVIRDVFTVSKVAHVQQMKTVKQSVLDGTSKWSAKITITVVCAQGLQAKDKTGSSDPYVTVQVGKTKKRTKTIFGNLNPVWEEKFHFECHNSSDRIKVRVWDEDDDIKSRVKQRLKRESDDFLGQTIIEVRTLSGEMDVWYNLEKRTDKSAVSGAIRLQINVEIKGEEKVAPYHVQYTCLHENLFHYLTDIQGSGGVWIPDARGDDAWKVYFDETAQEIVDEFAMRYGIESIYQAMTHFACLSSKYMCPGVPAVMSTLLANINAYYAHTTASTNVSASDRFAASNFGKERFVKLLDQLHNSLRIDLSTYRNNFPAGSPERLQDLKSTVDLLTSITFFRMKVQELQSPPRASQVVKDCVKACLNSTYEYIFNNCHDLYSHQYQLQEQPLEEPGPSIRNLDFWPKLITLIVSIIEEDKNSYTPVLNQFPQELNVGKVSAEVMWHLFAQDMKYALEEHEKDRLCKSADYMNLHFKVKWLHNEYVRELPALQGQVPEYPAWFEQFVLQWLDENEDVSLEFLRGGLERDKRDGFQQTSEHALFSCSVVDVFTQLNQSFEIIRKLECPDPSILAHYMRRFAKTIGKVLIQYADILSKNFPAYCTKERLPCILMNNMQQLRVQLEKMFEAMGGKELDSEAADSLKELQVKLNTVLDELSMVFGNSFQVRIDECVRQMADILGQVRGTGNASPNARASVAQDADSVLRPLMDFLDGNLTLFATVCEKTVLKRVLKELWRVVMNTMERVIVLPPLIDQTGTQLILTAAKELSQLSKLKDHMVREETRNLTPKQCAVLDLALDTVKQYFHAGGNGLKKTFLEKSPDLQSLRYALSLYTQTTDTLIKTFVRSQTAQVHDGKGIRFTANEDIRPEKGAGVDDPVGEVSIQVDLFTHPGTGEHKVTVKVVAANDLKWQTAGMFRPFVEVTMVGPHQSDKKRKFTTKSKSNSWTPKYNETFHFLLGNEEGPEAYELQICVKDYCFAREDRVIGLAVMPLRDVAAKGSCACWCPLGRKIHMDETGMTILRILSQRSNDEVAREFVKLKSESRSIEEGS
Assay [4] concerns the target T3, full-length Munc13-1 (Rattus norvegicus, UniProt Q62768). Nature of the assay: In vitro [3H]PDBu binding assay, full-length Munc13-1.
Assay [5] has as its target T3, full-length Munc13-1. The format is cell-based. The gist of the method: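 Living HT22 cells (passages 2–16) are transfected with GFP-tagged full-length Munc13-1 (X-tremeGENE HP), then transferred after 24 h into phenol red-free DMEM with 1% FBS. Test compound at 10, 100 or 1000 nM is added at time zero. Confocal imaging every 30 s (488 nm excitation, 500–530 nm emission). Plasma membrane/cytoplasm mean intensity ratio is normalized to time zero. 5–9 cells per concentration, three independent experiments; saturated cells excluded.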

In another assay the target is Munc13-1 C1 W22A mutant (Rattus norvegicus, UniProt Q62768, W588A). Nature of the assay: In vitro [3H]PDBu binding assay, Munc13-1 C1 domain W22A. The following applies: for decrease in affinity of W588A (W22A) mutant C1 domain versus WT: 100% PS.
The target of a further assay is Munc13-1 C1 domain WT (Rattus norvegicus, UniProt Q62768). Nature of the assay: In vitro [3H]PDBu binding assay, isolated Munc13-1 C1 domain. As to conditions: for Kd: read-out: Kd for PDBu; for affinity better than that of PDBu: isolated C1 domain.
Assay [6] concerns the target T2, bMunc13-2. Nature of the assay: Translocation of GFP-tagged bMunc13-2 in living HT22 cells. The format is cell-based. As to conditions: living HT22 cells, 10, 100, 1000 nM, 0–15 min. The gist of the method: (§3)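 GFP-tagged bMunc13-2 or ubMunc13-2 is expressed in living HT22 cells (passages 2–16, X-tremeGENE HP transfection). Imaging is in phenol red-free DMEM with 1% FBS, 24 h post-transfection. Test compound at 10, 100 or 1000 nM is added at time zero, with confocal frames every 30 s (488/500–530 nm). Plasma membrane/cytoplasm ratio is normalized to time zero. bMunc13-2: 3–6 cells per concentration; ubMunc13-2: 5–9 cells; three independent experiments.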

The test system of assay [7] is endogenous Munc13-1 in primary hippocampal neurons. The assay can be described thus: Expression of endogenous Munc13-1 in primary hippocampal neurons. The format is cell-based. The following applies: mouse primary hippocampal neurons, 0.1 or 0.5 μM, 24 h. Summed up: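 Hippocampi come from E18 mouse pups and are dissociated with trypsin/EDTA (20 min, 37 °C). Cells are plated at 8 × 10^4/well on poly-D-lysine coverslips in B-27 medium, and 7–8-day cultures are treated with 0.1 or 0.5 μM for 24 h. Cells are fixed in 4% PFA for 15 min and stained overnight at 4 °C with anti-Munc13-1 1:500, Tuj1 1:1000 and DAPI. Cytosolic Munc13-1 is measured by confocal in 3 wells × 3 cells per group.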

The target in the next assay is Munc13-1^W588A (Rattus norvegicus, UniProt Q62768, W588A). The format is cell-based. The following applies: HT22 cells, 1 μM, 5 min. Summed up:
as §1

A further assay has as its target ubMunc13-2 (Rattus norvegicus, UniProt Q62769). The assay can be described thus: Translocation of GFP-tagged ubMunc13-2 in living HT22 cells. The format is cell-based. The following applies: living HT22 cells, 10, 100, 1000 nM, 0–15 min. The gist of the method:
as §3

A further assay deals with Munc13-1 C1 domain (Rattus norvegicus, UniProt Q62768). The format is cell-based. The following applies: living HT22 cells, 1 μM. Summed up:
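Live-cell imaging, C1 domain: HT22 cells (passages 2–16; high-glucose DMEM, 10% FBS, 2 mM L-glutamine) are transfected with GFP-tagged Munc13-1 C1 domain (X-tremeGENE HP). After 24 h they are moved to phenol red-free DMEM with 1% FBS. Test compound 1 μM is added at time zero, with confocal images every 30 s (488 nm excitation, 500–530 nm emission). Cytoplasm/nucleus intensity ratio is normalized to time zero. 11–16 cells per treatment, three independent experiments; saturated cells excluded.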

In a further assay the target is PKCδ (Homo sapiens, UniProt Q05655). The assay can be described thus: Translocation of GFP-tagged PKCδ in living HT22 cells. The format is cell-based. The gist of the method: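 For PKCδ, living HT22 cells (passages 2–16) transiently express GFP-tagged PKCδ (X-tremeGENE HP). After 24 h, medium is changed to phenol red-free DMEM with 1% FBS. Test compound at 10, 100 or 1000 nM is added at time zero, with confocal imaging every 30 s (488 nm excitation, 500–530 nm emission). Nuclear membrane/cytoplasm intensity ratio is normalized to time zero. 4–7 cells per concentration, three independent experiments.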
Chain of PKCδ (Q05655 whole entry): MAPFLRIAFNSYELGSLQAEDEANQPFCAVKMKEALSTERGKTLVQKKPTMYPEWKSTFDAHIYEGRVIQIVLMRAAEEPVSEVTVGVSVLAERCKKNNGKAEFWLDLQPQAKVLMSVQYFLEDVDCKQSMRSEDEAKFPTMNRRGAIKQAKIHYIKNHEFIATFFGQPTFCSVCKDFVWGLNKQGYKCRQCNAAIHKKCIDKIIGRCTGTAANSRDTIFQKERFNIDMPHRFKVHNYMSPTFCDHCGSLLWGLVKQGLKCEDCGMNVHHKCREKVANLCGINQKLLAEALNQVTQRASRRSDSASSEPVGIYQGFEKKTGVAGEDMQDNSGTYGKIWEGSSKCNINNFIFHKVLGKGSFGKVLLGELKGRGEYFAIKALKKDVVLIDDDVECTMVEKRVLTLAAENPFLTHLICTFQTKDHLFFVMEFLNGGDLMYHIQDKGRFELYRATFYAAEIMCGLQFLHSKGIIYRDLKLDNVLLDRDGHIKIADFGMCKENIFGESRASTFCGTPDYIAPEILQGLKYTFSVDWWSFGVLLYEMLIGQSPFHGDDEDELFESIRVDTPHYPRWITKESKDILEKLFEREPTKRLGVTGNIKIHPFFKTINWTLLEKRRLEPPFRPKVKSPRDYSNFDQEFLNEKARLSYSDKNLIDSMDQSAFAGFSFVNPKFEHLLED

In assay [8] the test system is endogenous Munc13-1 in HT22 cells. Nature of the assay: Expression of endogenous Munc13-1 in differentiated HT22 cells. The format is cell-based, mouse. The following applies: 24 h. Summed up:
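Endogenous protein by Western blot: HT22 cells are differentiated in NeuroBasal medium with […], cAMP, L-glutamine and antibiotics. At 48–72 h after day 0, test compound is added at 0.1 or 0.5 μM for 24 h. Lysis in modified RIPA with protease/phosphatase inhibitors, sonication, 14000g 30 min at 4 °C. 7.5–10% SDS–PAGE, nitrocellulose, 2.5% BSA block. Anti-Munc13-1 1:500 and β-actin 1:5000, HRP secondary, ECL. Densitometric Munc13-1:β-actin ratio.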

Setting [9] is: read-out: Kd for PDBu, 100:0 PS/PC.

Where two headings read alike, the source gives them in different places.

Here are results for 3 molecules from article PMC6620733 (Biochemistry, 2019).

In the case of `CCCCCCCCCCCCCC(=O)O[C@@H]1[C@@H](C)[C@@]2(O)[C@@H](C=C(CO)C[C@]3(O)C(=O)C(C)=C[C@@H]23)[C@@H]2C(C)(C)[C@]12OC(C)=O` [PMA, phorbol 12-myristate 13-acetate], the “translocation of Munc13-1 to the plasma membrane” value on Munc13-1 [1] was “induced translocation of Munc13-1 to the plasma membrane”. The “translocation (localization change) of Munc13-1 H567K” value on Munc13-1^H567K is “no significant changes in localization”. Moreover, the “transfer of Munc13-1 to membrane fraction” value on Munc13-1 [2] is on record as “caused Munc13-1 to transfer to the membrane fraction”. In addition, the “translocation of GFP-tagged bMunc13-2” value at bMunc13-2 [3] is on record as “translocation similar to that of GFP-tagged Munc13-1”.

On to `CCCC(=O)O[C@@H]1[C@@H](C)[C@@]2(O)[C@@H](C=C(CO)C[C@]3(O)C(=O)C(C)=C[C@@H]23)[C@@H]2C(C)(C)[C@]12OC(=O)CCC` [PDBu, Phorbol 12,13-dibutyrate], for which the Kd (in general, the constant that tells how readily two partners part at equilibrium) stood at 0.00709 ± 0.00053 µM on full-length Munc13-1 [4] (setting [9]); 0.809 ± 0.0081 µM at Munc13-1 C1 W22A mutant (setting [9]); 0.082 ± 0.015 µM on Munc13-1 C1 domain WT (5:95 PS/PC); 0.0695 ± 0.0048 µM on Munc13-1 C1 domain WT (20:80 PS/PC); 0.124 ± 0.013 µM at Munc13-1 C1 domain WT (100:0 PS/PC). The Ki (commonly the equilibrium dissociation constant of an inhibitor or competing ligand from its target) at full-length Munc13-1 [4] (read-out: Ki for PDBu, 100% PS, measured in parallel with bryostatin 1) was 0.0071 ± 0.0005 µM; on Munc13-1 C1 domain WT (read-out: Ki for PDBu, PS/PC (20:80, w:w), assayed in parallel), 0.0695 ± 0.0048 µM; at Munc13-1 C1 domain WT (read-out: Ki for PDBu, PS/PC (100:0)), 0.124 ± 0.013 µM. Besides, the “effectiveness for inducing translocation relative to bryostatin 1” value at full-length Munc13-1 [5] (living HT22 cells, 1 μM) is on record as “modestly less effective than was bryostatin 1”. The “decrease in affinity of W588A (W22A) mutant C1 domain versus WT” value at Munc13-1 C1 W22A mutant came out at 6.5 fold.

In the case of `CCC/C=C/C=C/C(=O)O[C@H]1/C(=C/C(=O)OC)C[C@H]2C[C@H]([C@@H](C)O)OC(=O)C[C@H](O)C[C@@H]3C[C@H](OC(C)=O)C(C)(C)[C@](O)(C[C@@H]4C/C(=C/C(=O)OC)C[C@H](/C=C/C(C)(C)[C@]1(O)O2)O4)O3` [bryostatin 1], the Ki on full-length Munc13-1 [4] was determined as 0.00045 ± 4e-05 µM; on Munc13-1 C1 W22A mutant, 0.054 ± 0.012 µM; at Munc13-1 C1 domain WT (Ki for bryostatin 1, 5:95 PS/PC, 100 μg/mL lipid, 0.1 mM Ca2+, 100 nM [3H]PDBu), 0.0228 ± 0.0018 µM; at Munc13-1 C1 domain WT (Ki for bryostatin 1, 20:80 PS/PC, 100 μg/mL lipid, 0.1 mM Ca2+, 100 nM [3H]PDBu) it was 0.0227 µM; at Munc13-1 C1 domain WT (Ki for bryostatin 1, 100:0 PS/PC, 100 μg/mL lipid, 0.1 mM Ca2+, 100 nM [3H]PDBu), 0.00807 ± 0.0009 µM. For the same molecule, the “affinity better than that of PDBu” value was “approximately 15 fold” on full-length Munc13-1 [4] (full-length Munc13-1, 100% PS); 15 fold at Munc13-1 C1 domain WT (100% PS); 3 fold on Munc13-1 C1 domain WT (lower PS concentrations). Besides, the “translocation of bMunc13-2” value on bMunc13-2 [6] is “clear translocation”. In addition, the “expression of endogenous Munc13-1 in cytosol” value in assay [7] is given as “significantly increased the level of expression of Munc13-1”. The “translocation of Munc13-1 to the plasma membrane” value on Munc13-1 [1] is “induced translocation of Munc13-1 to the plasma membrane”. The “translocation (localization change) of Munc13-1 H567K” value at Munc13-1^H567K is listed as “no significant changes in localization”. Further, the “stimulation of translocation at 100 nM as fraction of that caused by 1000 nM” value at full-length Munc13-1 [5] (Munc13-1, 15 min value) was determined as 30%; on PKCδ (PKCδ, 15 min value) it was 63%. On full-length Munc13-1 [5] (living HT22 cells, 1 μM), the “translocation of full-length Munc13-1” value was “translocated to the plasma membrane”. In addition, the “transfer of Munc13-1 to membrane fraction” value at Munc13-1 [2] is “caused Munc13-1 to transfer to the membrane fraction”. Moreover, the “translocation of full-length Munc13-1 W588A” value on Munc13-1^W588A was “translocation was lost”. In addition, on bMunc13-2 [3], the “translocation of GFP-tagged bMunc13-2” value is “translocation similar to that of GFP-tagged Munc13-1”. Moreover, the “translocation of ubMunc13-2” value on ubMunc13-2 is listed as “clear translocation”. For the same molecule, the “decrease in affinity of W588A (W22A) mutant C1 domain versus WT” value at Munc13-1 C1 W22A mutant is recorded as 6.6 fold. Moreover, the “translocation of GFP-C1 domain” value on Munc13-1 C1 domain is “translocated within 5–20 min from the nucleus to internal membranes but not to the plasma membrane”. In addition, the “translocation of PKCδ” value at PKCδ (living HT22 cells, 10, 100, 1000 nM, 0–15 min) is “induces translocation of PKCδ to the nuclear membrane and to internal membranes, rather than to the plasma membrane”. Further, the “level of endogenous Munc13-1 staining” value in assay [8] (0.1 and 0.5 μM, immunostaining) is “increased with both doses”. Further, the “endogenous Munc13-1 levels by Western blot” value in assay [8] (0.1 or 0.5 μM) is recorded as “increased”.
